Data from ChEMBL document CHEMBL3751716, “Identification of 5-Methoxyflavone as a Novel DNA Polymerase-Beta Inhibitor and Neuroprotective Agent against Beta-Amyloid Toxicity” (J Nat Prod, 2015).
The source made the active and inactive calls. The calls are words filed in the database; no cut-off is given here.

Key:
[1] = Cytotoxicity against mouse 88TAg fibroblasts assessed as compound level causing reduction of cell viability incubated for 2 hrs by MTT assay
Outline: (§1)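 Mouse embryonic fibroblasts, 92TAg (wild type) or 88TAg (pol-β null), were seeded 5 × 10^3/well and serum-deprived at treatment. Compound (5-60 μM) was given 2 h, then a 2 h MMS pulse (500 μM for 92TAg, 250 μM for 88TAg). After washout, compound was re-added and viability read 24 h from start by MTT (0.9 mg/mL, 2 h, 37 °C; DMSO lysis; A570). Means ± SEM, 3-9 determinations.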

Mus musculus [2] = species on record: Mus musculus; assay: Effect on cell cycle distribution in against polymerase-beta knock out mouse 88TAg cells assessed as cell accumulation at S-phase at 8 ug/ml incubated for 15 hrs by propidium iodide staining based cytofluorimetric analysis; assay type: functional
Outline: (§2)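 Mouse embryonic fibroblasts (wild-type 92TAg; pol-β-null 88TAg) grown in DMEM with 10% FBS at 37 °C and 5% CO2. Synchronized in 0.2% FBS medium for 72 h, then returned to 10% FBS medium with compound for 15 h. Cell-cycle phase percentages scored by cytofluorimetry of propidium iodide-labeled cells. Experiments run at least in triplicate, one-way ANOVA.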

Mus musculus [3] = species on record: Mus musculus; assay: Effect on cell cycle distribution in against mouse 92TAg cells assessed as cell accumulation at S-phase at 8 ug/ml incubated for 15 hrs by propidium iodide staining based cytofluorimetric analysis; assay type: functional; outline: as §2
[4] = Cytotoxicity against mouse 88TAg fibroblasts assessed as reduction of cell viability at 60 uM incubated for 2 hrs by MTT assay; outline: as §1
[5] = Cytotoxicity against Sprague-Dawley rat cortical neurons at 50 uM by MTT assay; conditions: cortical neurone
[6] = molecular target: DNA polymerase beta (Homo sapiens) (UniProt P06746); conditions: 50 uM
[7] = tested on: DNA polymerase beta (Mus musculus); assay: Inhibition of DNA polymerase-beta in mouse wild-type 92TAg cells assessed as increase in MMS toxicity at 1 to 60 uM incubated for 2 hrs prior to MMS challenge for 2 hrs followed by post wash compound addition measured after 24 hrs by MTT assay

## c1ccc2c(c1)c1ccccc1n2Cn1c2ccccc2c2ccccc21
[1]
  Activity: <= 90%

## Cc1ccccc1Nc1nc2ccc([N+](=O)[O-])cc2nc1Nc1ccccc1C
[1]
  Activity: <= 90%

## C[C@@]1(CO)[C@H](O)CC[C@@]2(C)[C@H]1CC[C@H]1C[C@@H]3C[C@@]12CC[C@]3(O)CO
Mus musculus [2]
  Activity: Active
Mus musculus [3]
  Activity: Active

## O=c1cc(-c2ccccc2O)oc2c1ccc1ccccc12
[4]
  Activity: <= 90%
[1]
  Activity: 10 µM

## CC1(C)CC[C@]2(C(=O)O)CC[C@]3(C)C(=CC[C@@H]4[C@@]5(C)CC[C@H](O)C(C)(C)[C@@H]5CC[C@]43C)[C@@H]2C1 [OLEANOLIC_ACID]
[5]
  Activity: Toxic
[6]
  inhibition: Active

## CC1(C)NCCC12C(=O)N(Cc1ccccc1)c1ccccc12 (stereo unspecified)
[7]
  inhibition: inactive
[1]
  Activity: Non-toxic

## C[C@H](C(=O)O)c1cccc(C(=O)c2ccccc2)c1 [DEXKETOPROFEN]
[1]
  Activity: Non-toxic
